Measurements as given in ChEMBL document CHEMBL4368863, “Evaluation of novel N'-(3-hydroxybenzoyl)-2-oxo-2H-chromene-3-carbohydrazide derivatives as potential HIV-1 integrase inhibitors” (Medchemcomm, 2019).

Experiments:
[1] = biological target: Human immunodeficiency virus type 1 integrase (Human immunodeficiency virus 1, UniProt Q7ZJM1); test: Inhibition of HIV1 subtype C recombinant integrase strand transfer activity preincubated for 45 mins with double-stranded biotinylated donor DNA followed by addition of double stranded FITC-labelled target DNA and measured after 60 mins relative to control
Sequence of Human immunodeficiency virus type 1 integrase (Q7ZJM1 whole entry): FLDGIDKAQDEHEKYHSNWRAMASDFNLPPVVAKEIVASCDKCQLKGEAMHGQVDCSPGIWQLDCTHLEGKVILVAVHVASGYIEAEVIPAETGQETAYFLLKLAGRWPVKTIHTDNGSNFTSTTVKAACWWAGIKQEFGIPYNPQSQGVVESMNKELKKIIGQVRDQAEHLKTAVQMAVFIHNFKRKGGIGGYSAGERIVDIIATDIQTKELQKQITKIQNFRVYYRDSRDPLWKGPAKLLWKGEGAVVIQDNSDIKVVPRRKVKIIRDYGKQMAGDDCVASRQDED

[2] = Cytotoxicity against human HeLa cells assessed as cell viability at 25 uM after 48 hrs by resazurin dye-based fluorescence assay; settings: read-out: Activity
Method in brief: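 HeLa cells seeded at 6.7 × 10^4 per well in DMEM with 10% foetal bovine serum and penicillin/streptomycin/amphotericin B. Grown 24 h at 37 °C, 5% CO2, then exposed to compound at 25 μM final for 48 h. Resazurin added and fluorescence read (Ex 560/Em 590 nm) after 2–4 h more. Viability expressed as % of no-compound control wells.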

Compound	IC50 [1]	viability at 48 h, 25 µM [2]
O=C(NNC(=O)c1cc2cc(Br)ccc2oc1=O)c1ccccc1O	14 nM	> 70%
COc1cccc(C(=O)NNC(=O)c2cc3cc(Br)ccc3oc2=O)c1O	–	> 70%
COc1cccc(C(=O)NNC(=O)c2cc3ccccc3oc2=O)c1O	–	> 70%
COc1cccc2cc(C(=O)NNC(=O)c3ccccc3O)c(=O)oc12	47 nM	> 70%
COc1ccc(O)c(C(=O)NNC(=O)c2cc3cc(Cl)ccc3oc2=O)c1	605 nM	> 70%
COc1cccc(C(=O)NNC(=O)c2cc3cccc(OC)c3oc2=O)c1O	–	> 70%
COc1ccc(O)c(C(=O)NNC(=O)c2cc3ccccc3oc2=O)c1	5800 nM	> 70%
O=C(NNC(=O)c1cc2cc(Cl)ccc2oc1=O)c1ccccc1O	13 nM	> 70%
CCOc1cccc2cc(C(=O)NNC(=O)c3cccc(OC)c3O)c(=O)oc12	–	> 70%
CCOc1cccc2cc(C(=O)NNC(=O)c3cc(OC)ccc3O)c(=O)oc12	592 nM	> 70%
COc1ccc(O)c(C(=O)NNC(=O)c2cc3cc(Br)ccc3oc2=O)c1	163 nM	> 70%
CCOc1cccc2cc(C(=O)NNC(=O)c3ccccc3O)c(=O)oc12	104 nM	> 70%
COc1ccc(O)c(C(=O)NNC(=O)c2cc3cccc(OC)c3oc2=O)c1	901 nM	> 70%
O=C(NNC(=O)c1cc2cc(Cl)ccc2oc1=O)c1cc(Cl)ccc1O	41 nM	> 70%
CCOc1cccc2cc(C(=O)NNC(=O)c3cc(Cl)ccc3O)c(=O)oc12	31 nM	> 70%
O=C(NNC(=O)c1cc2ccccc2oc1=O)c1cc(Cl)ccc1O	33 nM	> 70%
O=C(NNC(=O)c1cc2cc(Br)ccc2oc1=O)c1cc(Cl)ccc1O	175 nM	> 70%
O=C(NNC(=O)c1cc2ccccc2oc1=O)c1ccccc1O	70 nM	> 70%
COc1cccc2cc(C(=O)NNC(=O)c3cc(Cl)ccc3O)c(=O)oc12	23 nM	> 70%
COc1cccc(C(=O)NNC(=O)c2cc3cc(Cl)ccc3oc2=O)c1O	–	> 70%
